# Lipid droplet = inhibitors of hepatocyte lipid droplet formation, primary screen, imaging, high-throughput imaging, BODIPY stain | AML12 mouse hepatocytes, oleate lipid droplets | 0.4% of 240,000 active | inhibition, % at 6.5 µM;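 active = lipid droplet intensity inhibited by at least 50%, with more than 500 cells counted; inconclusive = wells with under 300 cells, treated as cytotoxic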
#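 material = mouse AML12 hepatocyte cell line, fixed after treatment | also added = 100 µM oleic acid challenge | doses = compound at 6.5 µM only | schedule = overnight exposure | technique = Image-based BODIPY and DAPI two-channel analysis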
# MPTP inh = mitochondrial permeability transition pore inhibitors, primary screen, biochemical, isolated mouse mitochondria, absorbance; AID 602449, 2012; Ca2+ swelling absorbance, 30 min; inhibition, % at 10 µM; 1.4% of 360,000 active;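 active = inhibition of 50% or more, scaled per plate between neutral and stimulator controls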;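 note: 0% = DMSO wells given calcium and 100% = 1 mM EGTA wells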
# T cruzi repl = inhibitors of intracellular T. cruzi growth, primary screen, luminescence, NIH3T3 host cells; T. cruzi beta-gal in NIH3T3, 90 h; inhibition, % (no concentration beside the values); 1.4% of 300,000 active;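 active = mean inhibition across valid replicates above about 55%, limit read from the data; inconclusive = mean below that limit but half or more replicates reach it; inactive = mean below it, under half of replicates reach it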;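 note: signal also drops with host cell toxicity which is not excluded here; 0% = plate median of DMSO wells and 100% = zero luminescence signal; higher percent means less beta-gal luminescence so fewer parasites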
#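 Incubation – ≥90 h infection period, 3 h prior cell attachment · System – NIH/3T3 fibroblasts plus reporter T. cruzi · Doses – compound pinned at 50 nL/well, DMSO · Read-out basis – percent inhibition of parasite-derived β-gal signal · Signal – luminescent β-galactosidase signal after 60 min lysis · Also added – 5000 T. cruzi trypomastigotes/well · Medium – Low-serum DMEM with 2% FBS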
# L major viab = Leishmania major promastigote growth inhibition, primary screen. Leishmania major promastigotes, resazurin fluorescence viability. inhibition, % at 10 µM. 9% of 200,000 active; in the data active = inhibition above about 50%;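 note: promastigotes grown with compound for 44 hours at 28 °C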
# DTT redox prof = compounds producing H2O2 with reducing agent – biochemical, NIH compound library profiling, artefact control for MLSCN library redox annotation, primary screen | DTT-dependent redox cycling H2O2, phenol red/HRP absorbance; 100% = 100 µM peroxide control, 0% = buffer | activation, % at 10 µM | 0.03% of 200,000 active | AID 878, 2007;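 active = activation of at least 50% relative to the plate's high and low controls in the primary single-dose screen; inactive = activation below 50%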;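 note: compound incubated with DTT at 0.8 mM final as the reducing agent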
# Numbers without * were called inactive; ? = inconclusive; / = no result shown. The entries come from a sample that favours hits as a whole.
SMILES,Lipid droplet,MPTP inh,T cruzi repl,L major viab,DTT redox prof
Cc1cc(NC(=O)CCc2ccccc2)c([N+](=O)[O-])cc1C,-2.5,-0.4,1.9,50.6*,-0.1
CNC(=S)NNC(=O)c1c(C)nc2cc(C)ccn12,32.3,1.4,-9.1,/,/
Cc1ccc(C2=NCCn3c2c2ccc(C(F)(F)F)cc2[n+]3[O-])cc1,/,-0.6,-26.7,/,/
CC(Cc1cccs1)NC(=S)Nc1ccccc1 (centres undefined),15.9,4.0,-1.2,59.9*,-0.1
COc1ccc(N(C)S(=O)(=O)c2cccc(C(=O)Nc3nc4ccccc4[nH]3)c2)cc1,0.6,-1.8,-3.7,46.6,-0.1
CCn1c2ccccc2c2cc(NC(=O)CSc3nnc(-c4cccc(Cl)c4)o3)ccc21,/,-1.7,6.4,88.8*,-9.2
Cc1cc(C)c(S(=O)(=O)NCCC2CCCN2C)c(C)c1 (centres undefined),/,1.9,10.9,97.0*,-0.7
Cc1cc(C)c[n+](C2=C([O-])c3ccccc3C(=O)/C2=N\S(=O)(=O)c2cccs2)c1,-10.3,1.5,-18.1,20.9,-0.8
Cc1cc(C)c2c(N)c3cccc(C)c3nc2n1,-185.0,-2.7,57.6*,100.4*,0.6
Cc1ccc(OC(C)C(=O)Nc2cccc(S(=O)(=O)N3CCCCCC3)c2)cc1 (centres undefined),/,1.0,/,/,/
NS(=O)(=O)c1ccc(CCNC(=O)COC(=O)C2CCN(c3ccc(C(F)(F)F)cn3)CC2)cc1,/,-1.8,13.3,/,/
COc1cnc(-c2ccccn2)nc1N(C)C,/,-2.4,48.0,100.0*,-1.9
CCCCn1c(=N)n(CC(=O)C(C)(C)C)c2ccccc21,/,-6.3,62.0*,37.4,2.2
O=C(Nc1nc(-c2ccc(Cl)s2)cs1)c1cccs1,/,12.7,75.8*,6.6,0.4
COCCN(C(=O)c1ccc(N(C)S(=O)(=O)c2ccc(C)cc2)cc1)c1c(N)n(CC(C)C)c(=O)[nH]c1=O,/,1.2,/,/,/
CC(C)(C)C(=O)/C(=C\c1cccc([N+](=O)[O-])c1)n1cncn1,3.4,2.2,6.0,100.6*,1.6
O=C(CC1SC(=NCCc2ccccc2)N(/N=C/c2cccs2)C1=O)Nc1ccc(Cl)cc1 (centres undefined),-15.8,-12.1,49.4,6.7,1.4
O=C(CNC(=O)c1cccc(F)c1)N/N=C/c1ccc([N+](=O)[O-])s1,-0.3,0.3,51.1,100.4*,0.0
COc1ccc(/C=C/C(O)=C2/C(=O)N(C)C3(C)CC2c2ccccc2O3)cc1 (centres undefined),/,1.6,30.8,79.9*,-4.1
CCCC(O)(c1ccc(Cl)cc1)C(CN1CCOCC1)c1ccccc1 (centres undefined),/,1.4,-31.6,73.2*,0.1
O=C1C(Cc2ccccc2)Nc2ncnc(N3CCN(c4ccccc4)CC3)c2N1Cc1ccc(Cl)cc1 (centres undefined),/,1.0,35.0,/,/
COc1cnc(-c2ccccn2)nc1Sc1ccccc1Cl,/,-1.3,60.4*,100.7*,1.1
c1ccc(CCNc2nc(-c3ccccn3)nc3ccccc23)cc1,-98.3,42.2,76.4*,/,/
CC(C)(C)NC(=O)COC(=O)c1ccccc1Nc1ccc(SC(F)F)cc1,-32.4,39.8,1.1,11.3,0.3
COc1ccc(S(=O)(=O)N2CCN(c3ccccc3OC)CC2)cc1C(=O)N1CCCCC1,-20.9,0.4,7.3,/,/
SMILES,Lipid droplet,MPTP inh,T cruzi repl,L major viab,DTT redox prof
CCOc1ccc(NC(=S)NCCN2CCN(Cc3ccccc3)CC2)cc1,18.2,4.2,16.1,11.8,-0.4
O=S(=O)(c1ccc(Cl)c(NC(=S)N/N=C/c2ccc(O)cc2)c1)N1CCOCC1,-3.7,9.9,-11.0,88.3*,-0.1
COc1cccc2c1c(NC(=O)Nc1ccc(F)cc1F)nn2C,-9.0,0.4,24.8,/,/
O=c1c2cc(F)ccc2[nH]c(=S)n1Cc1ccc(F)cc1,14.1,0.5,-14.3,/,/
Cc1nc2cc(C)c(C)cc2s1,-1.9,0.0,5.9,-7.2,0.4
O=[N+]([O-])c1ccc(CN2CCOCCOCCN(Cc3ccc([N+](=O)[O-])cc3)CCOCC2)cc1,-40.2,1.4,30.5,80.4*,0.0
